Results reported in ChEMBL document CHEMBL5724801, “EUbOPEN Chemogenomics Library - Multiplex” (2024).
“And” between values parts separate entries of the source, which are not always exact repeats. Equal values may be shown once.

Tested on: Fibroblast
Assay: Multiplex assay against human fibroblast
Type: toxicity, cell-based
Summary of the method: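 Per cents of healthy-nucleus cells form the tubulin, mitochondrial-mass and membrane-permeability phenotype values. Live cells were stained at seeding with Hoechst33342, BioTracker Green Microtubule Cytoskeleton Dye, MitoTracker Red and Annexin V Alexa Fluor 680. After compound addition they were imaged on a CQ1 microscope at 37°C and 5% CO2, and CellPathfinder machine-learning gating split them into Hoechst high-intensity objects or normal cells, normal cells into healthy, pyknosed or fragmented nuclei, and pyknosed cells into mitotic or apoptotic.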

[1] = 12 h, 1 µM, compound concentration 1 uM
[2] = 12 h, 10 µM, compound concentration 10 uM
[3] = 24 h, 1 µM, compound concentration 1 uM
[4] = 24 h, 10 µM, compound concentration 10 uM
[5] = 48 h, 1 µM, compound concentration 1 uM
[6] = 48 h, 10 µM, compound concentration 10 uM

## CN1C[C@H](C(=O)N[C@]2(C)O[C@@]3(O)[C@@H]4CCCN4C(=O)[C@H](Cc4ccccc4)N3C2=O)C[C@@H]2c3cccc4[nH]cc(c34)C[C@H]21.CS(=O)(=O)O [DIHYDROERGOTAMINE MESYLATE]
[1]
  Population Apoptotic (%): 25% and 47%
  Population Fragmented Nuclei (%): 13% and 32%
  Population Healthy Nuclei (%): 70% and 51%
  Population Hoechst High Intensity Objects (%): 1% and 7%
  Population Membrane Permeable-Phenotype (%): 1% and 6%
  Population Mitochondria Different-Phenotype (%): 1% and 5%
  Population Mitotic Cells (%): 75% and 52%
  Population Normal (%): 98% and 92%
  Population Pyknosed Nuclei (%): 16%
  Population Tubulin-Different-Phenotype (%): 23% and 31%
  Total Cell Count: 127 and 155
[2]
  Population Apoptotic (%): 57% and 31%
  Population Fragmented Nuclei (%): 27% and 33%
  Population Healthy Nuclei (%): 65% and 45%
  Population Hoechst High Intensity Objects (%): 0% and 8%
  Population Membrane Permeable-Phenotype (%): 0% and 2%
  Population Mitochondria Different-Phenotype (%): 5% and 0%
  Population Mitotic Cells (%): 42% and 68%
  Population Normal (%): 100% and 91%
  Population Pyknosed Nuclei (%): 7% and 21%
  Total Cell Count: 92 and 114
[3]
  Population Apoptotic (%): 38% and 47%
  Population Fragmented Nuclei (%): 14% and 30%
  Population Healthy Nuclei (%): 75% and 56%
  Population Hoechst High Intensity Objects (%): 1% and 4%
  Population Membrane Permeable-Phenotype (%): 0% and 7%
  Population Mitochondria Different-Phenotype (%): 0% and 3%
  Population Mitotic Cells (%): 61% and 52%
  Population Normal (%): 98% and 95%
  Population Pyknosed Nuclei (%): 10% and 13%
  Population Tubulin-Different-Phenotype (%): 18% and 50%
  Total Cell Count: 130 and 149
[4]
  Population Apoptotic (%): 55% and 31%
  Population Fragmented Nuclei (%): 17% and 35%
  Population Healthy Nuclei (%): 72% and 43%
  Population Hoechst High Intensity Objects (%): 1% and 5%
  Population Membrane Permeable-Phenotype (%): 0% and 6%
  Population Mitochondria Different-Phenotype (%): 1% and 0%
  Population Mitotic Cells (%): 44% and 68%
  Population Normal (%): 98% and 94%
  Population Pyknosed Nuclei (%): 10% and 20%
  Total Cell Count: 89 and 113
[5]
  Population Apoptotic (%): 57% and 53%
  Population Fragmented Nuclei (%): 20% and 38%
  Population Healthy Nuclei (%): 68% and 50%
  Population Hoechst High Intensity Objects (%): 1% and 5%
  Population Membrane Permeable-Phenotype (%): 0% and 6%
  Population Mitochondria Different-Phenotype (%): 2% and 6%
  Population Mitotic Cells (%): 42% and 46%
  Population Normal (%): 98% and 94%
  Population Pyknosed Nuclei (%): 10% and 11%
  Population Tubulin-Different-Phenotype (%): 30% and 48%
  Total Cell Count: 134 and 139
[6]
  Population Apoptotic (%): 63% and 76%
  Population Fragmented Nuclei (%): 21% and 44%
  Population Healthy Nuclei (%): 65% and 44%
  Population Hoechst High Intensity Objects (%): 3%
  Population Membrane Permeable-Phenotype (%): 1% and 11%
  Population Mitochondria Different-Phenotype (%): 3% and 5%
  Population Mitotic Cells (%): 36% and 23%
  Population Normal (%): 96%
  Population Pyknosed Nuclei (%): 12% and 10%
  Population Tubulin-Different-Phenotype (%): 20% and 55%
  Total Cell Count: 91 and 126

## O=C(Nc1cc(-c2ccccc2)nn1-c1ccccc1F)c1ccc([N+](=O)[O-])cc1
[1]
  Population Apoptotic (%): 28% and 32%
  Population Fragmented Nuclei (%): 17% and 19%
  Population Healthy Nuclei (%): 71% and 55%
  Population Hoechst High Intensity Objects (%): 2% and 8%
  Population Membrane Permeable-Phenotype (%): 1% and 4%
  Population Mitochondria Different-Phenotype (%): 1% and 9%
  Population Mitotic Cells (%): 71% and 67%
  Population Normal (%): 97% and 91%
  Population Pyknosed Nuclei (%): 10% and 25%
  Population Tubulin-Different-Phenotype (%): 22% and 53%
  Total Cell Count: 138 and 160
[2]
  Population Apoptotic (%): 28% and 45%
  Population Fragmented Nuclei (%): 10% and 25%
  Population Healthy Nuclei (%): 66% and 47%
  Population Hoechst High Intensity Objects (%): 2% and 6%
  Population Membrane Permeable-Phenotype (%): 1% and 6%
  Population Mitochondria Different-Phenotype (%): 4% and 3%
  Population Mitotic Cells (%): 71% and 54%
  Population Normal (%): 97% and 93%
  Population Pyknosed Nuclei (%): 22% and 26%
  Population Tubulin-Different-Phenotype (%): 48% and 77%
  Total Cell Count: 170 and 149
[3]
  Population Apoptotic (%): 53% and 50%
  Population Fragmented Nuclei (%): 16% and 25%
  Population Healthy Nuclei (%): 74% and 53%
  Population Hoechst High Intensity Objects (%): 2% and 7%
  Population Membrane Permeable-Phenotype (%): 0% and 6%
  Population Mitochondria Different-Phenotype (%): 0% and 2%
  Population Mitotic Cells (%): 46% and 50%
  Population Normal (%): 97% and 92%
  Population Pyknosed Nuclei (%): 9% and 20%
  Population Tubulin-Different-Phenotype (%): 18% and 52%
  Total Cell Count: 135 and 156
[4]
  Population Apoptotic (%): 26% and 28%
  Population Healthy Nuclei (%): 76% and 53%
  Population Hoechst High Intensity Objects (%): 4% and 6%
  Population Membrane Permeable-Phenotype (%): 1% and 9%
  Population Mitochondria Different-Phenotype (%): 7% and 1%
  Population Mitotic Cells (%): 73% and 72%
  Population Normal (%): 95% and 93%
  Population Pyknosed Nuclei (%): 16% and 18%
  Population Tubulin-Different-Phenotype (%): 49% and 69%
  Total Cell Count: 163 and 147
[5]
  Population Apoptotic (%): 54% and 55%
  Population Fragmented Nuclei (%): 23% and 30%
  Population Healthy Nuclei (%): 67% and 53%
  Population Hoechst High Intensity Objects (%): 7%
  Population Membrane Permeable-Phenotype (%): 1% and 5%
  Population Mitochondria Different-Phenotype (%): 0% and 4%
  Population Mitotic Cells (%): 45% and 44%
  Population Normal (%): 92%
  Population Pyknosed Nuclei (%): 8% and 15%
  Population Tubulin-Different-Phenotype (%): 18% and 54%
  Total Cell Count: 145 and 183
[6]
  Population Apoptotic (%): 66% and 52%
  Population Fragmented Nuclei (%): 16% and 31%
  Population Healthy Nuclei (%): 70% and 54%
  Population Hoechst High Intensity Objects (%): 7% and 5%
  Population Membrane Permeable-Phenotype (%): 3% and 6%
  Population Mitochondria Different-Phenotype (%): 3%
  Population Mitotic Cells (%): 33% and 47%
  Population Normal (%): 92% and 94%
  Population Pyknosed Nuclei (%): 12% and 14%
  Population Tubulin-Different-Phenotype (%): 55% and 66%
  Total Cell Count: 160 and 153
